Reference: ChEMBL document CHEMBL4622843, “Synthesis, state-of-the-art NMR-binding and molecular modeling study of new benzimidazole core derivatives as Pin1 inhibitors: Targeting breast cancer” (Bioorg Med Chem, 2020)
Calls of active or inactive are those of the source. The calls are words filed in the database; no cut-off is given here.

Assays:
MCF7 [1] = assay: Cytotoxicity against human MCF7 cells assessed as reduction in cell viability after 24 hrs by MTT assay; assay type: functional, cell-based; conditions: MCF7, 24 h
[2] = molecular target: Peptidyl-prolyl cis-trans isomerase NIMA-interacting 1 (Homo sapiens) (UniProt Q13526); assay: Binding affinity to recombinant human 15N-labelled N-terminal 6His-tagged Pin1 expressed in Escherichia coli BL21 (DE3) cells at 1:10 ratio of protein to compound by 2D 15N-1H HSQC NMR spectroscopy
Outline: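 Pin1 and compound at a 1:10 protein:compound ratio, compound partially dissolved in 95% buffer/5% DMSO. A reference HSQC spectrum was recorded with DMSO only and compared with ligand-containing spectra.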

[3] = Solubility of the compound in 95% PBS buffer/5% DMSO; assay type: physicochemical
MCF7 [4] = assay: Induction of apoptosis in human MCF7 cells assessed as early apoptotic cells at 10 mg/ml after 24 hrs by AnnexinV-FITC/propidium iodide staining based flow cytometry analysis (reference value: 0.41%); assay type: functional
MCF7 [5] = assay: Induction of apoptosis in human MCF7 cells assessed as late apoptotic cells at 10 mg/ml after 24 hrs by AnnexinV-FITC/propidium iodide staining based flow cytometry analysis (reference value: 0.19%); assay type: functional
MCF7 [6] = assay: Induction of apoptosis in human MCF7 cells assessed as necrotic cells at 10 mg/ml after 24 hrs by AnnexinV-FITC/propidium iodide staining based flow cytometry analysis (reference value: 0.44%); assay type: functional
MCF7 [7] = assay: Cell cycle arrest in human MCF7 cells assessed as accumulation at PreG1 phase at 10 mg/ml after 24 hrs by Annexin V-FITC/propidium iodide staining based flow cytometry (reference value: 1.04%); assay type: functional
MCF7 [8] = assay: Cell cycle arrest in human MCF7 cells assessed as accumulation at G0/G1 phase at 10 mg/ml after 24 hrs by Annexin V-FITC/propidium iodide staining based flow cytometry (reference value: 56.38%); assay type: functional
MCF7 [9] = assay: Cell cycle arrest in human MCF7 cells assessed as accumulation at G2/M phase at 10 mg/ml after 24 hrs by Annexin V-FITC/propidium iodide staining based flow cytometry (reference value: 5.47%); assay type: functional
MCF7 [10] = assay: Cell cycle arrest in human MCF7 cells assessed as accumulation at S phase at 10 mg/ml after 24 hrs by Annexin V-FITC/propidium iodide staining based flow cytometry (reference value: 38.15%); assay type: functional

Chain of Peptidyl-prolyl cis-trans isomerase NIMA-interacting 1 (Homo sapiens) (Q13526 whole entry): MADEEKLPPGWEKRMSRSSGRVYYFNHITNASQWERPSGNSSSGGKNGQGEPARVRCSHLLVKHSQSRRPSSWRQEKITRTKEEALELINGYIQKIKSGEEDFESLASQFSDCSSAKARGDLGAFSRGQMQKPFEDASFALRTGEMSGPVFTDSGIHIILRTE

| Structure (SMILES) | IC50 (MCF7 [1]) [µM] | also measured |
| --- | --- | --- |
| CCOc1ccccc1N1CCN(CCCSc2nc3cc(Cl)ccc3[nH]2)CC1 | 27.7 |  |
| c1ccc2[nH]c(SCCCN3CCOCC3)nc2c1 | 82.9 |  |
| COc1ccc(N2CCN(C(=S)SCc3nc4cc(C)c(C)cc4[nH]3)CC2)cc1 | 46 |  |
| CN1CCN(CCCSc2nc3ccccc3[nH]2)CC1 | 77.9 |  |
| CCN(CC)C(=S)SCc1nc2cc(Cl)c(Cl)cc2[nH]1 | 12.6 |  |
| Clc1cccc(N2CCN(CCCSc3nc4cc(Cl)ccc4[nH]3)CC2)c1 | 61.4 |  |
| S=C(SCc1nc2cc(Cl)c(Cl)cc2[nH]1)N1CCOCC1 | 5.7 | Activity [2]: Active; solubility [3]: Soluble |
| COc1ccc(N2CCN(CCCSc3nc4cc(Cl)ccc4[nH]3)CC2)cc1 | 38.5 |  |
| CCOc1ccccc1N1CCN(CCCSc2nc3ccccc3[nH]2)CC1 | 32.7 |  |
| COc1ccc(N2CCN(C(=S)SCc3nc4cc(Cl)c(Cl)cc4[nH]3)CC2)cc1 | 19.9 |  |
| CCOc1ccccc1N1CCN(C(=S)SCc2nc3cc(Cl)c(Cl)cc3[nH]2)CC1 | 16.2 |  |
| COc1ccc(N2CCN(CCCSc3nc4ccccc4[nH]3)CC2)cc1 | 6.84 | Activity [2]: Active; solubility [3]: Soluble |
| ClCCCSc1nc2cc(Cl)ccc2[nH]1 | 24.1 |  |
| CN1CCN(CCCSc2nc3cc(Cl)ccc3[nH]2)CC1 | 13.9 |  |
| S=C(SCc1nc2cc(Cl)c(Cl)cc2[nH]1)N1CCCCC1 | 42.8 |  |
| Clc1cccc(N2CCN(CCCSc3nc4ccccc4[nH]3)CC2)c1 | 54.6 |  |
| CCOc1ccccc1N1CCN(C(=S)SCc2nc3cc(C)c(C)cc3[nH]2)CC1 | 5.58 | Activity (MCF7 [4]): 7.36%; Activity (MCF7 [5]): 17.01%; Activity (MCF7 [6]): 2.91%; Activity (MCF7 [7]): 27.28%; Activity (MCF7 [8]): 39.72%; Activity (MCF7 [9]): 27.86%; Activity (MCF7 [10]): 32.42% |
| c1ccc2[nH]c(SCCCN3CCNCC3)nc2c1 | 91.7 |  |
| CN1CCN(C(=S)SCc2nc3cc(Cl)c(Cl)cc3[nH]2)CC1 | 30.5 |  |
| Cc1cc2nc(CSC(=S)N3CCCCC3)[nH]c2cc1C | 9.55 | Activity [2]: Active; solubility [3]: Soluble |
